Source: ChEMBL document CHEMBL4665726, “Development of a selective HDAC inhibitor aimed at reactivating the HIV latent reservoir” (Bioorg Med Chem Lett, 2020)

Key:
[1] = target: T1, Protein deacetylase HDAC6 (Homo sapiens, UniProt Q9UBN7); test: Inhibition of HDAC6 (unknown origin)
T1 sequence (Q9UBN7 whole entry): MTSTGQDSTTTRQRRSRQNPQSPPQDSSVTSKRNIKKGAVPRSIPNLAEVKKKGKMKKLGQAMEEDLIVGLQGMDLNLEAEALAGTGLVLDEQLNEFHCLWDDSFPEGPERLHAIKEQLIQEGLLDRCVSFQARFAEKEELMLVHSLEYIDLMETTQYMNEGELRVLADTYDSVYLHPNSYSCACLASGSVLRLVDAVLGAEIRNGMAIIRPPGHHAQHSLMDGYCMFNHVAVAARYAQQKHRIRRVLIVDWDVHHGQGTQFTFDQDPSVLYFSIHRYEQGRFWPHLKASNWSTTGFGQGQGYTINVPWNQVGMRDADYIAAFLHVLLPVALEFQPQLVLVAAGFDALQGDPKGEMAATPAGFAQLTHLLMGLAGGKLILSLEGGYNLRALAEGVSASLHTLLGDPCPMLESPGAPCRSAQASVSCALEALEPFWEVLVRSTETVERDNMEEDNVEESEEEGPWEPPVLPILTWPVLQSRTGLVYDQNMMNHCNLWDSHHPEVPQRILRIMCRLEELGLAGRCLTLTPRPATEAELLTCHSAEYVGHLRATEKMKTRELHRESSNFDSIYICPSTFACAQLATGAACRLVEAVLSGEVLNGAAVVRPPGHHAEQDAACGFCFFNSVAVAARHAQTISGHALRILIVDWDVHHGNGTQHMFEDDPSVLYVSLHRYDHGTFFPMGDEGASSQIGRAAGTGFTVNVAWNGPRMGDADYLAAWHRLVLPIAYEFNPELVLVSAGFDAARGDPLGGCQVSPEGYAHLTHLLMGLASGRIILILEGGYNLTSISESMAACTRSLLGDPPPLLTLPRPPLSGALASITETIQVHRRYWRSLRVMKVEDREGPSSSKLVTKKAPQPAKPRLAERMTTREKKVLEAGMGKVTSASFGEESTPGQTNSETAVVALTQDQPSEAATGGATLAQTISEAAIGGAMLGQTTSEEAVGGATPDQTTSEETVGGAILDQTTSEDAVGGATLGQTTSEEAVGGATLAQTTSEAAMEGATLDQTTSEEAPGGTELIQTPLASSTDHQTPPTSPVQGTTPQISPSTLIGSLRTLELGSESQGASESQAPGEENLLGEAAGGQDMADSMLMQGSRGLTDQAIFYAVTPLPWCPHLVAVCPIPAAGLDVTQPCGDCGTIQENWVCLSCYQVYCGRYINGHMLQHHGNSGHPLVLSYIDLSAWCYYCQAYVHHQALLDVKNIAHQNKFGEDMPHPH

Histone deacetylase 3 = Histone deacetylase 3 (Homo sapiens, UniProt O15379); test: Inhibition of HDAC3 (unknown origin)
Sequence of Histone deacetylase 3 (O15379 whole entry): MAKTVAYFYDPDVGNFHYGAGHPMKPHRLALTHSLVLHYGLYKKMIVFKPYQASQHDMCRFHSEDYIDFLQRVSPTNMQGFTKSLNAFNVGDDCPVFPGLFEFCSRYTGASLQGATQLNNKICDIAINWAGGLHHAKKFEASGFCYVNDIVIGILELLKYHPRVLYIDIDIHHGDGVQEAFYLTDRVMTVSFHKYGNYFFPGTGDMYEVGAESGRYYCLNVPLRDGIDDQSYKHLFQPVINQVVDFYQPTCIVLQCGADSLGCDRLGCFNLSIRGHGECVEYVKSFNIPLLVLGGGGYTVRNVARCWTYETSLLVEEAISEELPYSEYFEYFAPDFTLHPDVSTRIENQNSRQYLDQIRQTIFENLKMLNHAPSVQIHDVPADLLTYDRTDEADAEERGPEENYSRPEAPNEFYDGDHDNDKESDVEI

Histone deacetylase 8 = target: T2, Histone deacetylase 8 (Homo sapiens, UniProt Q9BY41); test: Inhibition of HDAC8 (unknown origin)
T2 sequence (Q9BY41 whole entry): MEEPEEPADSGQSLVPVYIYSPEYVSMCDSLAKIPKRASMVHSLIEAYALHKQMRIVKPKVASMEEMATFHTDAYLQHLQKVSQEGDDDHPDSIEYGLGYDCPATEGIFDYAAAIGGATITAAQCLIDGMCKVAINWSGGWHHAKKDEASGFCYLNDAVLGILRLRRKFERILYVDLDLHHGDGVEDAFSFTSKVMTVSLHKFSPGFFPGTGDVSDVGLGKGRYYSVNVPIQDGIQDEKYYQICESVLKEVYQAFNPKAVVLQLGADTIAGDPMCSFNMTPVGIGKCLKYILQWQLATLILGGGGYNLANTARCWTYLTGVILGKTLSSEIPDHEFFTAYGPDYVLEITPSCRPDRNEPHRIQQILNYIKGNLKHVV

Histone deacetylase 1 = Histone deacetylase 1 (Homo sapiens, UniProt Q13547); test: Inhibition of HDAC1 (unknown origin)
Sequence of Histone deacetylase 1 (Q13547 whole entry): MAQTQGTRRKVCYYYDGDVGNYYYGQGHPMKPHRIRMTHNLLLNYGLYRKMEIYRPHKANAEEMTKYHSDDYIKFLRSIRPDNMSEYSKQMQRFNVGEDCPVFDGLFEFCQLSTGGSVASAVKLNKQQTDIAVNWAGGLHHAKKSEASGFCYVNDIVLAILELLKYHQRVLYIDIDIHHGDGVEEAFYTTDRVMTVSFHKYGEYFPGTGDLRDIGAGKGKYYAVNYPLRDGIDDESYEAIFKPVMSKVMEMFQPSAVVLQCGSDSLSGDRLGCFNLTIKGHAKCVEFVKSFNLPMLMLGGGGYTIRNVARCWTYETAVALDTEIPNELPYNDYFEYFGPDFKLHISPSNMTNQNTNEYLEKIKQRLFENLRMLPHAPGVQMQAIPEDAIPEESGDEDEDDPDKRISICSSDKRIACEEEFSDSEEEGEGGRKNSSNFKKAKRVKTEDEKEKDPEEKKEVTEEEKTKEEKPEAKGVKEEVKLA

Histone deacetylase 2 = Histone deacetylase 2 (Homo sapiens, UniProt Q92769); test: Inhibition of HDAC2 (unknown origin)
Sequence of Histone deacetylase 2 (Q92769 whole entry): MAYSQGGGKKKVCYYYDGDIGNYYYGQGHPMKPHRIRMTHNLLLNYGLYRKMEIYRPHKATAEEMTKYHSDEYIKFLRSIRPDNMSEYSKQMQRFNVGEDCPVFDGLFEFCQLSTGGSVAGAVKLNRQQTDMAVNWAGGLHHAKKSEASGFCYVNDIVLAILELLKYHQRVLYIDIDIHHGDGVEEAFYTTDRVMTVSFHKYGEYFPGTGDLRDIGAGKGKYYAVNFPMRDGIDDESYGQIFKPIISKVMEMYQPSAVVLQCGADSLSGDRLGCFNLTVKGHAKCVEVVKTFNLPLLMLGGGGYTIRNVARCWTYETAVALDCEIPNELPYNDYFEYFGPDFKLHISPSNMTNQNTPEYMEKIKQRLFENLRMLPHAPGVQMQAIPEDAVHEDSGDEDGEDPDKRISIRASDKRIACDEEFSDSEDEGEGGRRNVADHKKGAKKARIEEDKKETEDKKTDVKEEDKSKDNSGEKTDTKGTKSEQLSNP

[2] = target: T3, Class 1 histone deacetylase (Homo sapiens, UniProt Q13547+O15379+Q92769+Q9BY41); test: Inhibition of Class 1 HDAC in VSV-G-pseudotyped HIV infected human 2C4 cell Jurkat model assessed as reactivation of HIV latency in presence of 5% NHS by fluorescent reporter gene assay
Procedure, shortened: (§1)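 Latently infected Jurkat 2C4 cells (HIV latency model) were tested for reactivation of silenced provirus in parallel at two normal human serum levels: 0.1% and 5%. The paired runs gauge the potency shift from plasma protein binding.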

[3] = target: T3, Class 1 histone deacetylase; test: Inhibition of Class 1 HDAC in VSV-G-pseudotyped HIV infected human 2C4 cell Jurkat model assessed as reactivation of HIV latency in presence of 0.1% NHS by fluorescent reporter gene assay; procedure, shortened: as §1
[4] = Oral bioavailability in Wistar Han rat at 10 mg/kg; format: ADME, organism-based; conditions: in vivo
[5] = Apparent permeability of the compound; format: ADME; conditions: not told
[6] = Unbound volume of distribution in Wistar Han rat at 2 mg/kg, iv or 10 mg/kg, po; format: ADME, organism-based; conditions: in vivo
[7] = Half life in Wistar Han rat at 2 mg/kg, iv or 10 mg/kg, po; format: ADME, organism-based; conditions: in vivo
[8] = Unbound clearance in Wistar Han rat at 2 mg/kg, iv or 10 mg/kg, po; format: ADME, organism-based; conditions: in vivo

SMILES	IC50 [1] [µM]	IC50 (Histone deacetylase 3) [nM]	IC50 (Histone deacetylase 8) [µM]	IC50 (Histone deacetylase 1) [nM]	IC50 (Histone deacetylase 2) [nM]	EC50 [2] [nM]	EC50 [3] [nM]	bioavailability [4] [%]	Papp [5] [×10⁻⁶ cm/s]	Vdu [6] [L/kg]	half-life [7] [min]	CL free [8] [mL/min/kg]
CCC(=O)CCCCC[C@H](NC(=O)c1cncs1)c1[nH]c(-c2ccc(F)cc2)nc1C#N	> 45	3.1	12.3	10.6	51.3	1111	254					
CCC(=O)CCCCCC(NC(=O)c1cncs1)c1[nH]c(-c2ccccc2)nc1C(=O)NCCN(C)C (stereo not given)	> 45	4.5	5.34	13.5	53.1	853	1142					
CCC(=O)CCCCC[C@H](NC(=O)[C@H]1CC12CCN(C)CC2)c1[nH]c(-c2ccc3nn(C)cc3c2)nc1C#N	9.04	0.3	12.4	0.4	2.1	322	247					
CCC(=O)CCCCC[C@H](NC(=O)[C@H]1CC12CCN(C)CC2)c1[nH]c(-c2cc3ccccc3nc2OC)nc1C#N	8.97	101	> 45	97.9	177	1351	548					
CCC(=O)CCCCC[C@H](NC(=O)C1CN(C)C1)c1[nH]c(-c2ccc(F)cc2)nc1C(N)=O	15.9	3.6	5.38	3.5	34.4	643	775					
CCC(=O)CCCCCC(NC(=O)c1cncs1)c1[nH]c(-c2ccccc2)nc1C(=O)NC (stereo not given)	29.2	4.7	7.47	27.6	91.4	1804	570					
CCC(=O)CCCCC[C@H](NC(=O)[C@H]1CC12CCN(CC)CC2)c1[nH]c(-c2ccc(F)cc2)nc1C(N)=O	17.5	0.7	6.36	0.4	5	165	193					
CCC(=O)CCCCC[C@H](NC(=O)[C@H]1CC12CCN(C)CC2)c1[nH]c(-c2ccc(F)cc2)nc1C#N				3.8		409	233	1	1.7	40	240	244
CCC(=O)CCCCCC(NC(=O)c1cncs1)c1[nH]c(-c2ccccc2)nc1C(=O)N1CCOCC1 (stereo not given)	19	19.1	16.8	43.6	159	3771	2729					
CCC(=O)CCCCC[C@H](NC(=O)C1CCOCC1)c1[nH]c(-c2ccc(F)cc2)nc1C(N)=O	27.9	3.4	7.57	12.3	73.8	1504	1834					
CCC(=O)CCCCC[C@H](NC(=O)[C@H]1CC12CCN(C)CC2)c1[nH]c(-c2ccc(F)cc2F)nc1C#N	14.8	18.9	20.7	35.2	155	1260	1233					
CCC(=O)CCCCC[C@H](NC(=O)[C@H]1CC12CCN(C)CC2)c1[nH]c(-c2ccc(C(F)(F)F)cc2)nc1C#N	8.25	1.9	19.2	3.7	15.6	175	107					
